# Measured values collected from several papers.
# Protocols differ between the studies behind these lines.
# Target: RAC-beta serine/threonine-protein kinase (AKT2, Homo sapiens, UniProt P31751)
SMILES,assay,setting,quantity,result
CC#CC(=O)N1CCC[C@H]1c1nc(-c2ccc(C(=O)Nc3ccccn3)cc2)c2c(N)nccn12,"enzyme activity, inhibitor",1 µM,inhibition,0%
Cc1cc(-c2ccnc3[nH]cc(F)c23)cc(F)c1[C@@]1(O)[C@H](C)CN(C2CCS(=O)(=O)CC2)C[C@@H]1C,"enzyme activity, inhibitor",15 nM,remaining activity,93%
C1=C/COCc2cc(ccc2OCCN2CCCC2)Nc2nccc(n2)-c2cccc(c2)COC/1,binding,0.1 µM,remaining binding,100%
C#Cc1cnc(Nc2ccnc(CO)c2)nc1Nc1ccccc1S(C)(=O)=NC#N (stereo not shown),cell-free assay,1 µM,remaining signal,100%
COc1ccc2oc(-c3ccc4nc(N)oc4c3)c/c(=N\c3ccccc3NC(=O)CCN)c2c1,binding,1 µM,remaining binding,93%
C[C@H]1CC[C@H](n2c3cnccc3c3cnc(Nc4ccc5c(n4)CCN(C(=O)CO)C5)nc32)CC1,cell-free assay,1 µM,remaining signal,100%
CCCCC(=O)Nc1ccc(-c2ccc3ncn(CCC)c(=O)c3c2)cn1,"binding, competition with immobilised ligand",0.5 µM,remaining binding,100%
CN1CCN(C(=O)c2ccc(NC(=O)Nc3ccc(N(C)c4ccnc(Nc5ccc(CS(C)(=O)=O)cc5)n4)cc3)cc2)CC1,binding,1 µM,remaining binding,100%
C=CC(=O)N1CCC([C@@H]2CCNc3c(C(N)=O)c(-c4ccc(Oc5ccccc5)cc4)nn32)CC1,"enzyme activity, inhibitor",1 µM,inhibition,1%
N#Cc1ccc(NC(=O)Nc2ccccc2)cc1,"cell-free assay, competition with immobilised ligand",25 µM,remaining binding,92%
